Results on two molecules are retold here after article PMC6832743 (ACS nano, 2019).

The nature of data set [1]: UV-vis absorption / aqueous solubility of Ce6. The conditions noted are these: Ce6 diluted in PBS; ~660 nm absorption peak absent. The data set is classed as physicochemical.
In data set [2] the test system is Mouse bone marrow-derived dendritic cells (BMDCs). Nature of the data set: BMDC cytokine secretion. To be noted: 6 h incubation + 18 h fresh medium, ELISA. The data set is classed as cell-based. In outline: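 Immature mouse bone marrow-derived DCs plated at 2 × 10^6 cells per well and held overnight. Cells exposed for 6 h to free adjuvant, free photosensitizer or loaded mesoporous silica nanoparticles. Medium exchanged for fresh medium and incubation continued for 18 h. Culture medium then collected and IL-12p70 and TNF-α measured with ELISA kits.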

The test system is the same in data set [3]. In words: BMDC activation. To be noted: 6 h incubation + 18 h fresh medium, flow cytometry. It counts as cell-based. A digest of the protocol: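 Immature mouse bone marrow-derived DCs plated at 2 × 10^6 cells per well and held overnight. Cells exposed for 6 h to free adjuvant, free photosensitizer or adjuvant/photosensitizer-loaded mesoporous silica nanoparticles. Medium then replaced and incubation continued for 18 h. Cells harvested, stained with fluorophore-labelled anti-CD40, anti-CD80 and anti-CD86, and analysed by flow cytometry, gating live intact cells only.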

Take `C=Cc1c(C)c2cc3nc(c(CC(=O)O)c4[nH]c(cc5nc(cc1[nH]2)C(C)=C5CC)c(C)c4C(=O)O)[C@@H](CCC(=O)O)[C@@H]3C` [Ce6, chlorin e6]: in data set [1], the aqueous solubility result is recorded as “poor aqueous solubility”. The “secretion of IL-12p70 and TNF-α” value in data set [2] is “did not secrete any detectable levels”. In data set [3], the “DC maturation (expression levels of CD40, CD80, CD86)” value is “no obvious signs of DC maturation”.

Consider CSSASMTNMELM [Adpgk], for which the “secretion of IL-12p70 and TNF-α” value in data set [2] is “did not secrete any detectable levels”. Also, in data set [3], the “DC maturation (expression levels of CD40, CD80, CD86)” value is reported as “no obvious signs of DC maturation”.
